Key:
[1] = system: surface groove of MCL-1; conditions: ref Kotschy et al., 2016; cited from earlier work
[2] = ref Kotschy et al., 2016; cited from earlier work
[3] = target: the molecule itself; test: SEC
[4] = system: MCAD; type: binding, mouse; conditions: Mcl-1-deleted murine livers reconstituted by scAAV; MS in duplicate
Outline: (§1)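 Mcl-1 floxed mice (6–8 weeks, mixed sex) received tail-vein scAAV-LP1-Cre (2×10^11 genome copies) plus GFP control or FLAG-MCL-1 (wild-type, OMM-only or Matrix-only isoform) vectors (5×10^10 copies). Two weeks later, liver mitochondria were isolated by differential centrifugation and a 70%/30% Percoll gradient. Anti-FLAG M2 IP was run in 0.5% NP40/Tris pH 7.5 for 90 min, with FLAG-peptide elution. Three livers were pooled per IP; MS was run in duplicate, Sequest, ~1% FDR.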

[5] = system: SCAD; type: binding, mouse; conditions: Mcl-1-deleted murine livers reconstituted by scAAV; MS in duplicate
Outline: as §1

[6] = system: PUMA; type: binding, mouse; conditions: Mcl-1-deleted murine livers reconstituted by scAAV; MS in duplicate
Outline: as §1

[7] = system: BIM; type: binding, mouse; conditions: Mcl-1-deleted murine livers reconstituted by scAAV; MS in duplicate
Outline: as §1

Molecule: Cc1c(-c2c(-c3ccc(F)o3)sc3ncnc(O[C@H](Cc4ccccc4OCc4ccnn4CC(F)(F)F)C(=O)O)c23)ccc(OCCN2CCN(C)CC2)c1Cl [S63845]
- Selectivity for MCL-1 [1]: selectively targets the surface groove of MCL-1
- Toxicity in treated mice [2]: lack of overt toxicity, including cardiotoxicity

B1: recombinant human VLCAD (aa 40-655), His-tagged (enzyme, UniProt P49748-1 40-655, looked up)
chain: YAGGAAQLALDKSDSHPSDALTRKKPAKAESKSFAVGMFKGQLTTDQVFPYPSVLNEEQTQFLKELVEPVSRFFEEVNDPAKNDALEMVEETTWQGLKELGAFGLQVPSELGGVGLCNTQYARLVEIVGMHDLGVGITLGAHQSIGFKGILLFGTKAQKEKYLPKLASGETVAAFCLTEPSSGSDAASIRTSAVPSPCGKYYTLNGSKLWISNGGLADIFTVFAKTPVTDPATGAVKEKITAFVVERGFGGITHGPPEKKMGIKASNTAEVFFDGVRVPSENVLGEVGSGFKVAMHILNNGRFGMAAALAGTMRGIIAKAVDHATNRTQFGEKIHNFGLIQEKLARMVMLQYVTESMAYMVSANMDQGATDFQIEAAISKIFGSEAAWKVTDECIQIMGGMGFMKEPGVERVLRDLRIFRIFEGTNDILRLFVALQGCMDKGKELSGLGSALKNPFGNAGLLLGEAGKQLRRRAGLGSGLSLSGLVHPELSRSGELAVRALEQFATVVEAKLIKHKKGIVNEQFLLQRLADGAIDLYAMVVVLSRASRSLSEGHPTAQHEKMLCDTWCIEAAARIREGMAALQSDPWQQELYRNFKSISKALVERGGVVTSNPLGF
- stoichiometry N [3]: 2

B2: FLAG-MCL-1: full-length protein, reconstituted into Mcl-1−/− murine livers (protein, UniProt P97287 1-331, looked up)
chain: MFGLRRNAVIGLNLYCGGASLGAGGGSPAGARLVAEEAKARREGGGEAALLPGARVVARPPPVGAEDPDVTASAERRLHKSPGLLAVPPEEMAASAAAAIVSPEEELDGCEPEAIGKRPAVLPLLERVSEAAKSSGADGSLPSTPPPPEEEEDDLYRQSLEIISRYLREQATGSKDSKPLGEAGAAGRRALETLRRVGDGVQRNHETAFQGMLRKLDIKNEGDVKSFSRVMVHVFKDGVTNWGRIVTLISFGAFVAKHLKSVNQESFIEPLAETITDVLVRTKRDWLVKQRGWDGFVEFFHVQDLEGGIRNVLLAFAGVAGVGAGLAYLIR
modifications: full-length FLAG tag
- Interaction with MCAD (FLAG pull-down) [4]: not MCAD or SCAD
- Interaction with SCAD (FLAG pull-down) [5]: not MCAD or SCAD
- Interaction with PUMA (FLAG pull-down) [6]: pulled down native VLCAD and established physiologic interactors of MCL-1, such as BIM and PUMA
- Interaction with BIM (FLAG pull-down) [7]: pulled down native VLCAD and established physiologic interactors of MCL-1, such as BIM and PUMA

B3: FLAG-MCL-1^OMM: mutant MCL-1 construct with an internal FLAG tag that only generates the OMM isoform (protein)
chain: MFGLAANAVIGLNLYCGGASLGAGGGSPAGARLVAEEAKARREGGGEAALLPGARVVARPPPVGAEDPDVTASAERRLHKSPGLLAVPPEEMAASAAAAIVSPEEELDGCEPEAIGKRPAVLPLLERVSEAAKSSGADGSLPSTPPPPEEEEDDLYRQSLEIISRYLREQATGSKDSKPLGEAGAAGRRALETLRRVGDGVQRNHETAFQGMLRKLDIKNEGDVKSFSRVMVHVFKDGVTNWGRIVTLISFGAFVAKHLKSVNQESFIEPLAETITDVLVRTKRDWLVKQRGWDGFVEFFHVQDLEGGIRNVLLAFAGVAGVGAGLAYLIR
modifications: left off: FLAG, internal (at residue 134), kept
- Interaction with PUMA (FLAG pull-down) [6]: BIM and PUMA were enriched
- Interaction with BIM (FLAG pull-down) [7]: BIM and PUMA were enriched

Reference: publication PMC5916823 (Molecular cell, 2018)
